Source: ChEMBL document CHEMBL1955837 (J Med Chem, 2012)
pIC50: −log10 of the molar value. Activity calls are given as the source filed them. The calls are words filed in the database; no cut-off is given here.

How the values were obtained:
[1] = molecular target: Nitric oxide synthase, inducible (Homo sapiens, UniProt P35228); assay: Inhibition of human recombinant iNOS expressed in baculovirus infected insect Sf9 cells assessed as conversion of [3H]L-arginine to [3H]L-citrulline incubated for 15 mins prior to substrate addition measured after 45 mins by liquid scintillation counting
Nitric oxide synthase 1 [2] = molecular target: Nitric oxide synthase 1 (Homo sapiens, UniProt P29475); assay: Inhibition of human recombinant nNOS expressed in baculovirus infected insect Sf9 cells assessed as conversion of [3H]L-arginine to [3H]L-citrulline incubated for 15 mins prior to substrate addition measured after 45 mins by liquid scintillation counting
Nitric oxide synthase 3 [3] = molecular target: T1, Nitric oxide synthase 3 (Homo sapiens, UniProt P29474); assay: Inhibition of human recombinant eNOS expressed in baculovirus infected insect Sf9 cells assessed as conversion of [3H]L-arginine to [3H]L-citrulline incubated for 15 mins prior to substrate addition measured after 45 mins by liquid scintillation counting
T1 sequence (P29474 whole entry): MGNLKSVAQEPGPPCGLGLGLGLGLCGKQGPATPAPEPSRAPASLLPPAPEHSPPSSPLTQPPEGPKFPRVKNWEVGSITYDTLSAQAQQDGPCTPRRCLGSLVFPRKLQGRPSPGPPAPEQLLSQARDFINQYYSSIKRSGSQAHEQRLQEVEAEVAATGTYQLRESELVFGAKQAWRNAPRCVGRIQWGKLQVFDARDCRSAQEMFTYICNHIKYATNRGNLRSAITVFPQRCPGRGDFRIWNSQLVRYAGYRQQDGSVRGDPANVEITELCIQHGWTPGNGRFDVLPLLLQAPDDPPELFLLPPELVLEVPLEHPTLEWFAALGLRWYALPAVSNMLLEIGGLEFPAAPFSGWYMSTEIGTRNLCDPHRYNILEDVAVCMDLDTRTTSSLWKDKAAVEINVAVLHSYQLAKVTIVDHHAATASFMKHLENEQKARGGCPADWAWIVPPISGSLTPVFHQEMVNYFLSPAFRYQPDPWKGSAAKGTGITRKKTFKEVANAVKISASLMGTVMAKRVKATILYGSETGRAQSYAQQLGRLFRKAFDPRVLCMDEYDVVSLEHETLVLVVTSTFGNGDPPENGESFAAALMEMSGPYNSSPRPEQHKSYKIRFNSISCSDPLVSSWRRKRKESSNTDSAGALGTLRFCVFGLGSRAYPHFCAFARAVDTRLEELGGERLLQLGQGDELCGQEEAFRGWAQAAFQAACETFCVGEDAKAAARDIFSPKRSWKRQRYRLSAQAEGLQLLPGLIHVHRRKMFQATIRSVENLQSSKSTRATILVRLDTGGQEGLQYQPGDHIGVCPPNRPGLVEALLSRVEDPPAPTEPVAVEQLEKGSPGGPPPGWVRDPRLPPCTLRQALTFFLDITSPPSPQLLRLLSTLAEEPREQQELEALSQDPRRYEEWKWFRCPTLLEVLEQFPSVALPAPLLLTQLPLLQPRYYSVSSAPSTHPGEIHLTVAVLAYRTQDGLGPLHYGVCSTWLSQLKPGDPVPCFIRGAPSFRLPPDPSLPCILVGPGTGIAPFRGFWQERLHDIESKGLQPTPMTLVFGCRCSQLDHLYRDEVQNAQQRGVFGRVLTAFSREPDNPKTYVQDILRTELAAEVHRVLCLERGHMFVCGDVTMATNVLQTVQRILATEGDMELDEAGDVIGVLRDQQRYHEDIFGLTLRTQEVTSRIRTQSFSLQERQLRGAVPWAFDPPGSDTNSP

Homo sapiens = species: Homo sapiens; assay: Selectivity ratio of IC50 for human recombinant eNOS to IC50 for human recombinant nNOS
[4] = molecular target: Nitric oxide sythases; iNOS & nNOS (Homo sapiens) (UniProt P29475+P35228); assay: Selectivity ratio of IC50 for human recombinant iNOS to IC50 for human recombinant nNOS
[5] = Cardiotoxicity in human arteries assessed as inhibition of acetylcholine-mediated vasorelaxation at 100 uM pretreated with U46619 prior to Ach challenge measured after 50 mins; format: toxicity, tissue-based, Artery
How it was run: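 Human resistance artery rings (~2 mm) were wire-mounted in a myograph in Krebs-bicarbonate PSS gassed with 95% O2/5% CO2 at 37 °C, and isometric tension was recorded. After ≥30 min equilibration, rings received three KPSS (62.5 mM) challenges. Endothelial integrity was checked with U46619 (1 × 10⁻⁷ M) then ACh. Compound was added for 50 min without L-arginine, then rings were submaximally precontracted with U46619 before cumulative ACh (1 × 10⁻¹⁰ to 1 × 10⁻⁵ M).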

[6] = molecular target: Voltage-gated inwardly rectifying potassium channel KCNH2 (Homo sapiens, UniProt Q12809); assay: Inhibition of human Erg expressed in HEK293 cells by patch clamp assay
[7] = Cardiotoxicity in human arteries assessed as inhibition of acetylcholine-mediated vasorelaxation at 100 uM pretreated with U46619 prior to Ach challenge measured after 50 mins in presence of L-arginine; format: toxicity, tissue-based, Artery
[8] = molecular target: Kappa-type opioid receptor (Rattus norvegicus) (UniProt P34975); assay: Displacement of [3H]U 69593 from rat recombinant kappa opioid receptor expressed in CHO cells at 10 uM after 60 mins; format: cell-based
How it was run: (§1)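 Single-concentration (10 μM) radioligand binding screen. Specific binding = total minus nonspecific binding, with nonspecific binding taken in excess unlabeled ligand. Results were given as percent inhibition of control specific binding.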

[9] = molecular target: Muscarinic acetylcholine receptor M1 (Homo sapiens) (UniProt P11229); assay: Displacement of [3H]pirenzepine from human recombinant muscarinic M1 receptor expressed in CHO cells at 10 uM after 60 mins; format: cell-based; how it was run: as §1
[10] = molecular target: T2, Sodium-dependent noradrenaline transporter (Homo sapiens, UniProt P23975); assay: Displacement of [3H]nisoxetine from human recombinant norepinephrine transporter expressed in CHO cells at 10 uM after 120 mins; format: cell-based; how it was run: as §1
Rattus norvegicus [11] = assay: Analgesic activity in rat Chung model of neuropathic pain assessed as partial reversal of thermal hyperalgesia at 30 mg/kg, ip; format: functional, organism-based; design: dose 30 mg/kg
How it was run: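 Rats anesthetized with halothane; L5 and L6 spinal nerves exposed, isolated and tightly ligated with 4-0 silk suture distal to the DRG. After surgical recovery, hyperalgesia was read as paw withdrawal latency to radiant heat applied to the paw after intraperitoneal dosing.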

[12] = molecular target: Adrenergic receptor alpha-2 (Rattus norvegicus) (UniProt P22086+P19328+P22909); assay: Displacement of [3H]RX 821002 from rat cerebral cortex alpha2 adrenergic receptor at 10 uM after 60 mins; format: tissue-based; how it was run: as §1
Rattus norvegicus [13] = species: Rattus norvegicus; assay: Displacement of [3H]DTG from rat cerebral cortex sigma receptor at 10 uM after 120 mins; format: tissue-based; how it was run: as §1
[14] = molecular target: Muscarinic acetylcholine receptor M5 (Homo sapiens) (UniProt P08912); assay: Displacement of [3H]4-DAMP from human recombinant muscarinic M5 receptor expressed in CHO cells at 10 uM after 60 mins; format: cell-based; how it was run: as §1
[15] = molecular target: 5-hydroxytryptamine receptor 5A (Homo sapiens) (UniProt P47898); assay: Displacement of [3H]LSD from human recombinant 5-HT5a receptor expressed in HEK293 cells at 10 uM after 120 mins; format: cell-based; how it was run: as §1
[16] = molecular target: T2, Sodium-dependent noradrenaline transporter; assay: Displacement of [3H]nisoxetine from human recombinant norepinephrine transporter expressed in CHO cells after 120 mins; format: cell-based
Nitric oxide synthase 1 [17] = molecular target: Nitric oxide synthase 1 (Rattus norvegicus, UniProt P29476); assay: Inhibition of rat recombinant nNOS expressed in baculovirus infected insect Sf9 cells assessed as conversion of [3H]L-arginine to [3H]L-citrulline incubated for 15 mins prior to substrate addition measured after 45 mins by liquid scintillation counting
[18] = molecular target: Muscarinic acetylcholine receptor M2 (Homo sapiens) (UniProt P08172); assay: Displacement of [3H]AF-DX 384 from human recombinant muscarinic M2 receptor expressed in CHO cells at 10 uM after 60 mins; format: cell-based; how it was run: as §1
[19] = molecular target: Mu-type opioid receptor (Homo sapiens) (UniProt P35372); assay: Displacement of [3H]DAMGO from human recombinant mu opioid receptor expressed in HEK 293 cells at 10 uM after 120 mins; format: cell-based; conditions: HEK293; how it was run: as §1
[20] = molecular target: Nitric oxide synthase, inducible (Rattus norvegicus, UniProt Q06518); assay: Inhibition of rat recombinant iNOS expressed in baculovirus infected insect Sf9 cells assessed as conversion of [3H]L-arginine to [3H]L-citrulline incubated for 15 mins prior to substrate addition measured after 45 mins by liquid scintillation counting
[21] = molecular target: Muscarinic acetylcholine receptor M3 (Homo sapiens) (UniProt P20309); assay: Displacement of [3H]4-DAMP from human recombinant muscarinic M3 receptor expressed in CHO cells at 10 uM after 60 mins; format: cell-based; how it was run: as §1
Nitric oxide synthase 3 [22] = molecular target: Nitric oxide synthase 3 (Rattus norvegicus, UniProt Q62600); assay: Inhibition of rat recombinant eNOS expressed in baculovirus infected insect Sf9 cells assessed as conversion of [3H]L-arginine to [3H]L-citrulline incubated for 15 mins prior to substrate addition measured after 45 mins by liquid scintillation counting
[23] = molecular target: Muscarinic acetylcholine receptor M4 (Homo sapiens) (UniProt P08173); assay: Displacement of [3H]4-DAMP from human recombinant muscarinic M4 receptor expressed in CHO cells at 10 uM after 60 mins; format: cell-based; how it was run: as §1
[24] = molecular target: 5-hydroxytryptamine receptor 1B (Rattus norvegicus) (UniProt P28564); assay: Displacement of [125I]CYP from rat cerebral cortex 5HT1B receptor at 10 uM after 120 mins in the presence of (-)propranolol; format: tissue-based; how it was run: as §1
Rattus norvegicus [25] = assay: Analgesic activity in rat Chung model of neuropathic pain assessed as partial reversal of thermal hyperalgesia at 30 mg/kg, ip measured after 30 mins; conditions: route intraperitoneal

Sequence of Nitric oxide synthase, inducible (Homo sapiens, UniProt P35228) (P35228 whole entry): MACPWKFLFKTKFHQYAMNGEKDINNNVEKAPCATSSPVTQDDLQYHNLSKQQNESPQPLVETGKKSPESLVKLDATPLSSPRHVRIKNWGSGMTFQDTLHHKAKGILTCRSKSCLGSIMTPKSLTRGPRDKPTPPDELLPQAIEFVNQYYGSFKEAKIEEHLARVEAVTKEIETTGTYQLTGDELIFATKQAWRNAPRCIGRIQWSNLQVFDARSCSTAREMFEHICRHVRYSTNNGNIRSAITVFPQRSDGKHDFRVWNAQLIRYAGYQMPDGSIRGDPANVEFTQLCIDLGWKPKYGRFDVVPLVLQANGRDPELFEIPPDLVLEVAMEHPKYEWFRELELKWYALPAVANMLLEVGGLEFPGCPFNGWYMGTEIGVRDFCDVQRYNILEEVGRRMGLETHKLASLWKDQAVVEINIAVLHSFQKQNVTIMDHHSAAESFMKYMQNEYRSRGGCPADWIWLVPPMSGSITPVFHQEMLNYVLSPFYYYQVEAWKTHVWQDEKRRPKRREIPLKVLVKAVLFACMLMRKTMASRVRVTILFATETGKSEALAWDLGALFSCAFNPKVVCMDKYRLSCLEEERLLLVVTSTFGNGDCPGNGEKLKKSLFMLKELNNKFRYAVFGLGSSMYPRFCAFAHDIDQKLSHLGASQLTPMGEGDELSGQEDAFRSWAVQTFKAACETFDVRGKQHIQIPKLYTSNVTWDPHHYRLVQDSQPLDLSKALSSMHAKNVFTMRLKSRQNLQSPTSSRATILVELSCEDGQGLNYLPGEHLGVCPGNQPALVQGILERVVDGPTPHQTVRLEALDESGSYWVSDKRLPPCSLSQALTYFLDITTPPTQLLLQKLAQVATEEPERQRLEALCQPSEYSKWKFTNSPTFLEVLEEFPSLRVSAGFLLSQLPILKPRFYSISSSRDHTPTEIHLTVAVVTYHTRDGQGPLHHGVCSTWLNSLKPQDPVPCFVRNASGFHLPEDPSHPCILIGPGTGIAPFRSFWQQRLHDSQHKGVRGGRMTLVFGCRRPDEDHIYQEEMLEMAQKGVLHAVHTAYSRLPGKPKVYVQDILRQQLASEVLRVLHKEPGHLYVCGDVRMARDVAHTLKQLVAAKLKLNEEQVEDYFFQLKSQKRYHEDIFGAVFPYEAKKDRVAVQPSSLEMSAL
Sequence of Nitric oxide synthase 1 (Homo sapiens, UniProt P29475) (P29475 whole entry): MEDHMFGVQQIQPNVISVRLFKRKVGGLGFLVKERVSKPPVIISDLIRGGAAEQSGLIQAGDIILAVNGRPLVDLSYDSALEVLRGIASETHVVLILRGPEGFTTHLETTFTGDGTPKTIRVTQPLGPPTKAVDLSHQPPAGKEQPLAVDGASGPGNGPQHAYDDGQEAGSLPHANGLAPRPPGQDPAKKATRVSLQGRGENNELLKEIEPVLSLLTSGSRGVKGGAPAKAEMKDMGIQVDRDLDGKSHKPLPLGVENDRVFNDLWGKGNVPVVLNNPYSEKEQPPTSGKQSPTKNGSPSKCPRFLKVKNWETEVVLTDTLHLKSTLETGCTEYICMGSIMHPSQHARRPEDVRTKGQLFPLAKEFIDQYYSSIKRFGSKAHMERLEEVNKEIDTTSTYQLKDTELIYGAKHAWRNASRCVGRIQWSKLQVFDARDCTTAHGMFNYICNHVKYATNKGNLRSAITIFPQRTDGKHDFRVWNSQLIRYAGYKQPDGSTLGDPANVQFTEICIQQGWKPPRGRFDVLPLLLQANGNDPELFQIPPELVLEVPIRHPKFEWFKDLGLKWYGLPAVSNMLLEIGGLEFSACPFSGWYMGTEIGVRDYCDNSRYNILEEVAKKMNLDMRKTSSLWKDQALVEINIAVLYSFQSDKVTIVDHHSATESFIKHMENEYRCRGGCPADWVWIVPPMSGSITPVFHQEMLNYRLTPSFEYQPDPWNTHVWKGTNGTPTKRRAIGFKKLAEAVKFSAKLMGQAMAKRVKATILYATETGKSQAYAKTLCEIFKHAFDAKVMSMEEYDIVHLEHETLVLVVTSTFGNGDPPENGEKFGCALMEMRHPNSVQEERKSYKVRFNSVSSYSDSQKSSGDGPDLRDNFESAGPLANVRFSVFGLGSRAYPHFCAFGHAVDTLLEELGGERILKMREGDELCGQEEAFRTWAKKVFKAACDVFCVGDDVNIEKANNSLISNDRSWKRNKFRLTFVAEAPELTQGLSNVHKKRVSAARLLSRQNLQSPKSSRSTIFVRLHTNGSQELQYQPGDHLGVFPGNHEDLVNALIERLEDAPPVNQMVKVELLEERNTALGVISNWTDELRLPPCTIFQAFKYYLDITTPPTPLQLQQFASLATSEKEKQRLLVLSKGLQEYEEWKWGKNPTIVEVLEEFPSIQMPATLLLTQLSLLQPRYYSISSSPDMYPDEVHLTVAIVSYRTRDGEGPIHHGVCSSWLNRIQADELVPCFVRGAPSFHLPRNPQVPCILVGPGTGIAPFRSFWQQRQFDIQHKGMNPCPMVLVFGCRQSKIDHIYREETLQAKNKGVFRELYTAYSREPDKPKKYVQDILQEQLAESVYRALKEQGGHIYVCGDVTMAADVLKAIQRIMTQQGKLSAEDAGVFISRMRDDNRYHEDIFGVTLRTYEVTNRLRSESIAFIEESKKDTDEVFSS
Sequence of Nitric oxide sythases; iNOS & nNOS (Homo sapiens) (P29475 whole entry, looked up): as the sequence (P29475 whole entry) above
Sequence of Nitric oxide sythases; iNOS & nNOS (Homo sapiens) (P35228 whole entry, looked up): as the sequence (P35228 whole entry) above
T2 sequence (P23975 whole entry): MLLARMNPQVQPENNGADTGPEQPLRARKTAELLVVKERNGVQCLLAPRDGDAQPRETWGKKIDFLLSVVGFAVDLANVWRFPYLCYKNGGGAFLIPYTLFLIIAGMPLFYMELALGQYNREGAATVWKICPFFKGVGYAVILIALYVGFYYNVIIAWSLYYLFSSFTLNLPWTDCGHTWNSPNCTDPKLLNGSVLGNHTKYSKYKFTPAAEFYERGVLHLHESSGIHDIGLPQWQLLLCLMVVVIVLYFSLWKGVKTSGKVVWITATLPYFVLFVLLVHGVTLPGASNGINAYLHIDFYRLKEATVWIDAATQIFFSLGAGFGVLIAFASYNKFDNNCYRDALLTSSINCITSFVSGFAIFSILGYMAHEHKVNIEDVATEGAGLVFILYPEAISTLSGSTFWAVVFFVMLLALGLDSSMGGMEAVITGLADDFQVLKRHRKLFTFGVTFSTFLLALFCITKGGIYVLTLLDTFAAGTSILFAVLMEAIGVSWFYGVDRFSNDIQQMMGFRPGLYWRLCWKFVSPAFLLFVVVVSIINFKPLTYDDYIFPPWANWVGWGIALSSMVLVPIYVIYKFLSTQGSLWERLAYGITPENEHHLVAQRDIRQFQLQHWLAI
Sequence of 5-hydroxytryptamine receptor 1B (Rattus norvegicus) (P28564 whole entry): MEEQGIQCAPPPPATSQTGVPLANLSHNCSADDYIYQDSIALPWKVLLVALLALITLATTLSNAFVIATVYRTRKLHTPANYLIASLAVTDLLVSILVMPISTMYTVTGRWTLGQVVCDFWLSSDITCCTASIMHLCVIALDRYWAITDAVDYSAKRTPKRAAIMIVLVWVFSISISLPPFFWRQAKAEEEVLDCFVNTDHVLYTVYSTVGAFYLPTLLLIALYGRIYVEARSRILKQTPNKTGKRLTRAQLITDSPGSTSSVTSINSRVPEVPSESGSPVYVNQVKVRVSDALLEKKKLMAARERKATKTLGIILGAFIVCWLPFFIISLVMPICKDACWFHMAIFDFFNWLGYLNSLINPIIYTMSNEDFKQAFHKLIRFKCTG
Sequence of Muscarinic acetylcholine receptor M2 (Homo sapiens) (P08172 whole entry): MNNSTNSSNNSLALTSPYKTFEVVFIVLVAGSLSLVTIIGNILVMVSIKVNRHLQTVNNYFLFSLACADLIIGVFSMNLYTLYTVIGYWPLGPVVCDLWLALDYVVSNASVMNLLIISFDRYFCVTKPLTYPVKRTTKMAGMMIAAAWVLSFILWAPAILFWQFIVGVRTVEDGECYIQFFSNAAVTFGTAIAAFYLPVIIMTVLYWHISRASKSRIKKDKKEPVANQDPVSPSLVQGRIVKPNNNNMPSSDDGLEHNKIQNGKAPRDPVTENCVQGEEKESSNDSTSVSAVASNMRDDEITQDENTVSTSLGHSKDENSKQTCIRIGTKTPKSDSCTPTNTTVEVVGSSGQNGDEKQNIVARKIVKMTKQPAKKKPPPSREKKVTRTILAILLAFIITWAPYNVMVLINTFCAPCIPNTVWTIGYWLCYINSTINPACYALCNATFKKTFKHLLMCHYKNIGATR
Sequence of Muscarinic acetylcholine receptor M3 (Homo sapiens) (P20309 whole entry, looked up): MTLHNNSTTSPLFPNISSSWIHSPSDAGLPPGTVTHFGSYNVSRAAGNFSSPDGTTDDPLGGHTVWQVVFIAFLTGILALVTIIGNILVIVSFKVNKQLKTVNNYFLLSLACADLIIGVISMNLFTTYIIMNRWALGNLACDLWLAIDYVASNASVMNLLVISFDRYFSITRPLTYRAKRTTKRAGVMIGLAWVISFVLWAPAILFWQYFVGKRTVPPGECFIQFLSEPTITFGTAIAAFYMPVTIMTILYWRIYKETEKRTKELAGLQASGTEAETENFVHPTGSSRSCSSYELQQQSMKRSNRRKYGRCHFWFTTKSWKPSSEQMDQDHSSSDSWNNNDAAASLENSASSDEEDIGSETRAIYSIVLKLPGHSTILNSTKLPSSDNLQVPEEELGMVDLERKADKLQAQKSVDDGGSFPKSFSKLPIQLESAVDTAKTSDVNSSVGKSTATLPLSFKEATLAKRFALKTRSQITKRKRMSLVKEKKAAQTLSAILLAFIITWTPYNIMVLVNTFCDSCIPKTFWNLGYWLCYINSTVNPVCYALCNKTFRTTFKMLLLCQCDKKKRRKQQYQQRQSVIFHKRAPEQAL

Row | SMILES | pIC50 [1] | pIC50 (Nitric oxide synthase 1 [2]) | pIC50 (Nitric oxide synthase 3 [3]) | Ratio IC50 (Homo sapiens) | Ratio IC50 [4] | also measured
1 | CN[C@H]1CC[C@H](N2CCc3ccc(NC(=N)c4cccs4)cc32)CC1 | 3.72 | 5.67 | 3.63 |  |  | 
2 | N=C(Nc1ccc2c(c1)N(C1CCCCC1)CC2)c1cccs1 |  |  |  | 27 |  | 
3 | N=C(Nc1ccc2c(c1)N(CCN1CC[C@@H](O)C1)CC2)c1cccs1 |  |  |  | 71 | 62 | 
4 | NC(=Nc1ccc2c(c1)N(C1CCOCC1)CC2)c1cccs1 | < 4.00 | 5.49 | 4.07 |  |  | 
5 | N=C(Nc1ccc2c(c1)N(C1CCSCC1)CC2)c1cccs1 |  |  |  | 10 | 0.5 | 
6 | NC(=Nc1ccc2c(c1)N(C1CCCCC1)CC2)c1cccs1 | < 4.00 | 5.39 | 3.96 |  |  | 
7 | CN[C@H]1CC[C@H](N2CCc3cc(F)c(NC(=N)c4cccs4)cc32)CC1 | 3.28 | 5.24 | 3.64 | 41 | 91 | 
8 | NC(=Nc1ccc2c(c1)N(C1CCSCC1)CC2)c1cccs1 | 5.95 | 5.68 | 4.67 |  |  | 
9 | NC(=Nc1ccc2c(c1)N(C1CCNCC1)CC2)c1cccs1 | 5.62 | 6.27 | 4.00 |  |  | 
10 | N=C(Nc1ccc2c(c1)N(CCNCCO)CC2)c1cccs1 |  |  |  | 48 | 49 | 
11 | CN1CCC[C@H]1CCN1CCCc2cc(NC(=N)c3cccs3)ccc21 |  |  |  |  |  | Activity [5]: Active; pIC50 [6]: 5.33; Activity [7]: Active
12 | NC(=Nc1ccc2c(c1)N(CCN1CC[C@@H](O)C1)CC2)c1cccs1 | 5.17 | 6.96 | 5.15 |  |  | 
13 | N=C(Nc1ccc2c(c1)N(C1CCNCC1)CC2)c1cccs1 |  |  |  | 183 | 4 | 
14 | NC(=Nc1ccc2c(c1)N(CCNCCO)CC2)c1cccs1 | 5.47 | 7.15 | 5.47 |  |  | 
15 | N=C(Nc1ccc2c(c1)N(C1CCNC1)CC2)c1cccs1 (racemic) | 5.05 | 6.74 | 5.14 | 40 | 50 | 
16 | CN[C@H]1CC[C@@H](N2CCc3ccc(NC(=N)c4cccs4)cc32)CC1 | 4.08 | 6.43 | 3.71 |  |  | inhibition [8]: 69%; inhibition [9]: 80%; inhibition [10]: 86%; Activity (Rattus norvegicus [11]): Active; inhibition [12]: 58%; inhibition (Rattus norvegicus [13]): 72%; inhibition [14]: 90%; Activity [5]: Not Active; inhibition [15]: 59%; pIC50 [16]: 5.36; pIC50 (Nitric oxide synthase 1 [17]): 5.71; inhibition [18]: 80%; inhibition [19]: 52%; pIC50 [20]: 5.63; inhibition [21]: 85%; pIC50 (Nitric oxide synthase 3 [22]): 5.38; inhibition [23]: 95%; inhibition [24]: 60%; Activity [7]: Not Active; MPE (Rattus norvegicus [25]): 66%
17 | N=C(Nc1cc2c(cc1F)CCN2C1CCNCC1)c1cccs1 | 3.32 | 4.73 | 3.61 | 13 | 26 | 
18 | CN[C@H]1CC[C@@H](N2CCc3cc(F)c(NC(=N)c4cccs4)cc32)CC1 | 3.05 | 5.24 | 3.66 | 38 | 154 | 
19 | N=C(Nc1ccc2c(c1)N(C1CCOCC1)CC2)c1cccs1 |  |  |  | 26 |  | 
